The record followed here is ChEMBL document CHEMBL4261529, “Rational design and optimization of selenophenes with basic side chains as novel potent selective estrogen receptor modulators (SERMs) for breast cancer therapy” (Medchemcomm, 2017).

As a reminder, the IC50 is the concentration needed to halve the response being measured. In general, EC50 refers to the concentration giving half of the maximal effect.

Each structure is given as a SMILES string. Activity calls are given as the source filed them. The calls are words filed in the database; no cut-off is given here.

Assay [1] relates to MCF7. Nature of the assay: Antiproliferative activity against human MCF7 cells at 50 uM after 5 days in presence of 10 nM 17beta-estradiol by MTT assay. It counts as functional, cell-based. The essentials: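 MCF-7 cells were given 50 μM compound with or without 10 nM E2 and cultured 5 days. Viability was expressed relative to untreated cells set at 100%. Mean of three separate experiments ± range.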
For orientation: Formazan colour is commonly taken as a measure of viable cells.

Assay [2] concerns the target T1, Estrogen receptor beta (Homo sapiens, UniProt Q92731). As to the kind of experiment: Binding affinity to human ERbeta LBD expressed in Escherichia coli BL21(DE3) after 2 hrs by fluorescence tracer coumestrol based competitive fluorometric binding assay relative to 17beta-estradiol.
For assay [3], the target named is T1, Estrogen receptor beta. As to the kind of experiment: Antagonist activity at ERbeta (unknown origin) expressed in HEK293T cells assessed as inhibition of 17beta-estradiol stimulated transcriptional activity after 24 hrs by dual luciferase reporter gene assay relative to 17beta-estradiol. It counts as cell-based. The essentials: (§1)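 ERβ expression vector (100 ng) plus 300 ng 3×ERE-luciferase reporter, calcium phosphate transfection into HEK293T cells plated in phenol red-free DMEM with 10% FBS. Next day, treated in triplicate with increasing doses (up to 10–5 M). For antagonist mode, 10 nM estradiol was co-added. Luciferase read 24 h later.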
(In a reporter assay the amount or activity of a reporter protein is the signal.)

A further assay addresses T2, Estrogen receptor (Homo sapiens, UniProt P03372).
T2 sequence (P03372 whole entry): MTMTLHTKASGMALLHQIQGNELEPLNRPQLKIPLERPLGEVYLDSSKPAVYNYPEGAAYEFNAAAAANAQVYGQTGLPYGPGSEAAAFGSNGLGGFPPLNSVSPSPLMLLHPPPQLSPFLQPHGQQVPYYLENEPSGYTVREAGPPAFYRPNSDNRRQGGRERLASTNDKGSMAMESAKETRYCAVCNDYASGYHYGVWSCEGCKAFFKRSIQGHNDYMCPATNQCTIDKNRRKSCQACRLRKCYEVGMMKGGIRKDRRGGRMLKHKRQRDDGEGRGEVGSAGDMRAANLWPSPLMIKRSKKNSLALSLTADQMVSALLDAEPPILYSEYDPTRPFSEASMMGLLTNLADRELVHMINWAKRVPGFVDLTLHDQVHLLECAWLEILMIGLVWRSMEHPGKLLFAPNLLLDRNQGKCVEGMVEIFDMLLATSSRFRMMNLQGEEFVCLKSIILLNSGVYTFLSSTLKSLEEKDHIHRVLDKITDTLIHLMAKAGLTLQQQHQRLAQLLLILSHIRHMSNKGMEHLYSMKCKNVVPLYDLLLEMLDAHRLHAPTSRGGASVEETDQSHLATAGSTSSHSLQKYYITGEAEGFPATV
Nature of the assay: Antagonist activity at ERalpha (unknown origin) expressed in HEK293T cells assessed as inhibition of 17beta-estradiol stimulated transcriptional activity after 24 hrs by dual luciferase reporter gene assay. It counts as cell-based.

The species entered for the next assay is Homo sapiens. Nature of the assay: Ratio of relative binding affinity for human ERalpha LBD to relative binding affinity to human ERbeta LBD.
For assay [4], the system named is MCF7. Nature of the assay: Antiproliferative activity against human MCF7 cells after 72 hrs by MTT assay. It counts as functional, cell-based. Conditions: MCF7, 72 h. The method in brief: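 MCF-7 (ATCC), kept in DMEM with 10% FBS, were treated in triplicate for 72 h. IC50 is the average of at least three independent experiments ± SD.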
Assay [5] addresses T1, Estrogen receptor beta. Nature of the assay: Antagonist activity at ERbeta (unknown origin) expressed in HEK293T cells assessed as inhibition of 17beta-estradiol stimulated transcriptional activity after 24 hrs by dual luciferase reporter gene assay. It counts as cell-based. The method in brief:
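HEK293T cells kept in DMEM with 10% FBS, plated in phenol red-free DMEM/10% FBS. Calcium phosphate co-transfection with 300 ng 3×ERE-luciferase reporter and 100 ng ERβ expression vector. Next day, cells stimulated with 10 nM estradiol plus increasing compound doses (up to 10–5 M), in triplicate. Luciferase read after 24 h.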

The target of assay [6] is T1, Estrogen receptor beta. As to the kind of experiment: Agonist activity at ERbeta (unknown origin) expressed in HEK293T cells assessed as transcriptional activity after 24 hrs by dual luciferase reporter gene assay. It counts as cell-based. The method in brief:
as §1

The target in assay [7] is T3, Estrogen receptor (Homo sapiens) (UniProt P03372).
T3 sequence (whole entry): T2 sequence (P03372 whole entry)
As to the kind of experiment: Binding affinity to human ERalpha LBD expressed in Escherichia coli BL21(DE3) after 2 hrs by fluorescence tracer coumestrol based competitive fluorometric binding assay relative to 17beta-estradiol.

The target of assay [8] is T1, Estrogen receptor beta. Nature of the assay: Agonist activity at ERbeta (unknown origin) expressed in HEK293T cells assessed as transcriptional activity after 24 hrs by dual luciferase reporter gene assay relative to 17beta-estradiol. It counts as cell-based. The essentials:
as §1

T1 sequence (Q92731 whole entry, the tested form may be a part): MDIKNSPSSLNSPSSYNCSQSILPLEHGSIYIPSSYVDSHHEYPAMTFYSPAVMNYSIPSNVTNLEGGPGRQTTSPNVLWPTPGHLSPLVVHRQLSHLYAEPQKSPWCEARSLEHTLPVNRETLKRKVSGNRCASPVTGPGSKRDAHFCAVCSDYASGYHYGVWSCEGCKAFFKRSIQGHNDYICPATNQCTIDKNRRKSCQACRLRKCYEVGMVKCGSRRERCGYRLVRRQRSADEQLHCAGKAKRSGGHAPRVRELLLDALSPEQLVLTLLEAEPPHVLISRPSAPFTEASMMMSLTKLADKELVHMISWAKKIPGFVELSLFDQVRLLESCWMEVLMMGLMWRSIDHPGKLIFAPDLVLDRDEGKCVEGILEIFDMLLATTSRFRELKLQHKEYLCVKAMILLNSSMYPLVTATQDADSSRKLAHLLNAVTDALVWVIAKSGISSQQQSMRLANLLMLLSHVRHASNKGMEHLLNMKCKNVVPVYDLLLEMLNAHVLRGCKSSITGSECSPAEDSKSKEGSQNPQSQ

On to `Oc1ccc(-c2c[se]cc2-c2ccc(OCCN3CCCCC3)cc2)cc1`, for which the result in the assay on MCF7 [1] was inactive. For the same compound, the RBA at Estrogen receptor beta [2] was 2.35%; in assay [7] it was 7.58%. Besides, the values for the Efficacy on Estrogen receptor beta [3] and on Estrogen receptor beta [8] were 22.8% and 53.5%, respectively. In addition, the IC50 on Estrogen receptor was found to be 1.59 µM; in the assay with MCF7 [4], 8.13 µM; at Estrogen receptor beta [5] it was 0.451 µM. Moreover, the Ratio in the assay filed under Homo sapiens turned out to be 3.3. Further, the EC50 at Estrogen receptor beta [6] was determined as 1.15 µM.
